In ChEMBL document CHEMBL1142420, “Synthesis and DNA-cleaving activity of lactenediynes conjugated with DNA-complexing moieties” (2008):

Key:
Type in all cases: functional
[1] = test system: KM12; assay: Cytotoxicity against human KM12 cells after 48 hrs by SRB assay; conditions: KM12, 48 h
Procedure, shortened: (§1)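 Run at NCI: cell lines exposed 48 h to a range of concentrations, with untreated controls under identical conditions. Growth measured by sulforhodamine B staining with colorimetric read-out. Percent growth computed from test, time-zero and control absorbances. GI50, TGI and LC50 read from PG versus log10 molar concentration as the concentrations giving PG = 50, 0 and -50.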

[2] = test system: SW-620; assay: Cytotoxicity against human SW620 cells after 48 hrs by SRB assay; conditions: SW-620, 48 h; procedure, shortened: as §1
[3] = test system: SF-295; assay: Cytotoxicity against human SF295 cells after 48 hrs by SRB assay; conditions: SF-295, 48 h; procedure, shortened: as §1
[4] = test system: SF-539; assay: Cytotoxicity against human SF539 cells after 48 hrs by SRB assay; conditions: SF-539, 48 h; procedure, shortened: as §1
[5] = test system: UACC-257; assay: Cytotoxicity against human UACC257 cells after 48 hrs by SRB assay; conditions: UACC-257, 48 h; procedure, shortened: as §1
[6] = test system: IGROV-1; assay: Cytotoxicity against human IGROV1 cells after 48 hrs by SRB assay; conditions: IGROV-1, 48 h; procedure, shortened: as §1
[7] = test system: OVCAR-3; assay: Cytotoxicity against human OVCAR-3 cells after 48 hrs by SRB assay; conditions: OVCAR-3, 48 h; procedure, shortened: as §1
[8] = test system: 786-0; assay: Cytotoxicity against human 786-0 cells after 48 hrs by SRB assay; conditions: 786-0, 48 h; procedure, shortened: as §1
[9] = test system: CAKI-1; assay: Cytotoxicity against human CAKI1 cells after 48 hrs by SRB assay; conditions: CAKI-1, 48 h; procedure, shortened: as §1
[10] = test system: RXF 393; assay: Cytotoxicity against human […] cells after 48 hrs by SRB assay; conditions: RXF 393, 48 h; procedure, shortened: as §1
[11] = test system: TK-10; assay: Cytotoxicity against human TK10 cells after 48 hrs by SRB assay; conditions: TK-10, 48 h; procedure, shortened: as §1
[12] = test system: UO-31; assay: Cytotoxicity against human UO31 cells after 48 hrs by SRB assay; conditions: UO-31, 48 h; procedure, shortened: as §1
[13] = test system: NCI/ADR-RES; assay: Cytotoxicity against human NCI/ADR-RES cells after 48 hrs by SRB assay; procedure, shortened: as §1
[14] = Cytotoxicity against human HS 578T cells after 48 hrs by SRB assay; procedure, shortened: as §1
[15] = test system: SNB-75; assay: Cytotoxicity against human SNB75 cells after 48 hrs by SRB assay; conditions: SNB-75, 48 h; procedure, shortened: as §1
[16] = test system: U-251; assay: Cytotoxicity against human U251 cells after 48 hrs by SRB assay; conditions: U-251, 48 h; procedure, shortened: as §1
[17] = test system: M14; assay: Cytotoxicity against human M14 cells after 48 hrs by SRB assay; conditions: M14, 48 h; procedure, shortened: as §1
[18] = test system: A549; assay: Cytotoxicity against human A549 cells after 48 hrs by SRB assay; conditions: A549, 48 h; procedure, shortened: as §1
[19] = test system: NCI-H226; assay: Cytotoxicity against human NCI-H226 cells after 48 hrs by SRB assay; conditions: NCI-H226, 48 h; procedure, shortened: as §1
[20] = test system: NCI-H322M; assay: Cytotoxicity against human NCI-H322M cells after 48 hrs by SRB assay; procedure, shortened: as §1
[21] = test system: NCI-H460; assay: Cytotoxicity against human NCI-H460 cells after 48 hrs by SRB assay; conditions: NCI-H460, 48 h; procedure, shortened: as §1
[22] = read-out: Log LC50 (the source's name) (converted)

## CC(=O)O[C@@H]1C#C/C=C\C#CC[C@H]2C(=O)N(C(=O)OC(C)(C)C)[C@H]12
[1]
  GI50: > 100 µM
[1]; [22]
  CC50: > 100 µM
[1]; read-out: Log TGI (converted)
  TGI: > 100 µM
[2]
  GI50: 13.5 µM
[2]; [22]
  CC50: > 100 µM
[2]; read-out: Log TGI (converted)
  TGI: > 100 µM
[3]
  GI50: 30.9 µM
[3]; [22]
  CC50: > 100 µM
[3]; read-out: Log TGI (converted)
  TGI: > 100 µM
[4]
  GI50: 0.724 µM
[4]; [22]
  CC50: 25.7 µM
[4]; read-out: Log TGI (converted)
  TGI: 5.37 µM
[5]; [22]
  CC50: > 100 µM
[5]; read-out: Log TGI (converted)
  TGI: > 100 µM
[5]; read-out: pGI50 (converted)
  GI50: 18.2 µM
[6]
  GI50: 19.5 µM
[6]; [22]
  CC50: > 100 µM
[6]; read-out: Log TGI (converted)
  TGI: > 100 µM
[7]
  GI50: 61.7 µM
[7]; [22]
  CC50: > 100 µM
[7]; read-out: Log TGI (converted)
  TGI: > 100 µM
[8]
  GI50: 11.5 µM
[8]; [22]
  CC50: > 100 µM
[8]; read-out: Log TGI (converted)
  TGI: 69.2 µM
[9]
  GI50: 0.355 µM
[9]; [22]
  CC50: 60.3 µM
[9]; read-out: Log TGI (converted)
  TGI: 6.46 µM
[10]
  GI50: 20.4 µM
[10]; [22]
  CC50: > 100 µM
[10]; read-out: Log TGI (converted)
  TGI: 69.2 µM
[11]
  GI50: 35.5 µM
[11]; [22]
  CC50: > 100 µM
[11]; read-out: Log TGI (converted)
  TGI: > 100 µM
[12]
  GI50: 5.89 µM
[12]; [22]
  CC50: > 100 µM
[12]; read-out: Log TGI (converted)
  TGI: > 100 µM
[13]
  GI50: 28.8 µM
[13]; [22]
  CC50: > 100 µM
[13]; read-out: Log TGI (converted)
  TGI: > 100 µM
[14]
  GI50: 53.7 µM
[14]; [22]
  CC50: > 100 µM
[14]; read-out: Log TGI (converted)
  TGI: > 100 µM
[15]
  GI50: 38 µM
[15]; [22]
  CC50: > 100 µM
[15]; read-out: Log TGI (converted)
  TGI: > 100 µM
[16]
  GI50: 16.2 µM
[16]; [22]
  CC50: > 100 µM
[16]; read-out: Log TGI (converted)
  TGI: > 100 µM
[17]
  GI50: 39.8 µM
[17]; [22]
  CC50: > 100 µM
[17]; read-out: Log TGI (converted)
  TGI: > 100 µM
[18]
  GI50: 28.2 µM
[18]; [22]
  CC50: > 100 µM
[18]; read-out: Log TGI (converted)
  TGI: > 100 µM
[19]
  GI50: 39.8 µM
[20]
  GI50: > 100 µM
[20]; [22]
  CC50: > 100 µM
[20]; read-out: Log TGI (converted)
  TGI: > 100 µM
[21]
  GI50: 0.0933 µM
[21]; [22]
  CC50: > 100 µM
[21]; read-out: Log TGI (converted)
  TGI: > 100 µM
